In brackets after ≈: the same amount, converted by molar mass. Activity calls are given as the source filed them. The calls are words filed in the database; no cut-off is given here.
Columns and labels:
[1] = system: Mycobacterium tuberculosis; test: Antitubercular activity against Mycobacterium tuberculosis H37Rv constitutively expressing GFP assessed as inhibition of bacterial growth at 20 uM incubated for 7 days by fluorescence based analysis; format: functional; conditions: 168 h, time 7 day
[2] = system: Mycobacterium tuberculosis; test: Antitubercular activity against replicating Mycobacterium tuberculosis H37Rv constitutively expressing GFP assessed as inhibition of bacterial growth under normoxia conditions incubated for 3 weeks by spot assay; format: functional; conditions: 504 h
[3] = system: Mycobacterium tuberculosis; test: Antitubercular activity against non-replicating Mycobacterium tuberculosis H37Rv constitutively expressing GFP assessed as inhibition of bacterial growth incubated for 7 days under hypoxic condition followed by incubation in aerobic conditions for 1 to 5 days by spot assay; format: functional; conditions: time 8-12 day
[4] = system: Mycobacterium tuberculosis; test: Antitubercular activity against non-replicating Mycobacterium tuberculosis H37Rv expressing luxCDAB assessed as inhibition of bacterial growth incubated for 7 days under hypoxia conditions followed by incubation in normoxia conditions for 5 days by luminescence based analysis; format: functional; conditions: 288 h, time 12 day
TGF-beta receptor type-1 = biological target: T1, TGF-beta receptor type-1 (Homo sapiens, UniProt P36897); test: Binding affinity to wild type human partial length TGFBR1 (D179 to M503 residues) expressed in bacterial expression system by KINOMEscan assay
T1 sequence (P36897 whole entry): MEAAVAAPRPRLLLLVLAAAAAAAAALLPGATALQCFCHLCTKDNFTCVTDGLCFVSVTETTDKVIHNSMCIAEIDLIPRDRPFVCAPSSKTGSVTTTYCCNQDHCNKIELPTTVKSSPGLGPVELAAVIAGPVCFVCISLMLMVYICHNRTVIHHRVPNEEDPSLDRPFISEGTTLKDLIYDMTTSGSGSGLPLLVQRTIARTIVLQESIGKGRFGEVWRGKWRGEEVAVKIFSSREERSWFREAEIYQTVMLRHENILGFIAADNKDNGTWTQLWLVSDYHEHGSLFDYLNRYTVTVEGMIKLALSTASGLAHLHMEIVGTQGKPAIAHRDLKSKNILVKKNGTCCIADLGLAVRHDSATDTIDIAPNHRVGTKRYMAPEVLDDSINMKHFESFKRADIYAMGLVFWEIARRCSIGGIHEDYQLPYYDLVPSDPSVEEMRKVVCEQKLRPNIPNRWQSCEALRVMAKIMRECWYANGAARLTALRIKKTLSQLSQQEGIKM

[5] = system: Mycobacterium tuberculosis; test: Antitubercular activity against RIF/INH-tolerant persistent Mycobacterium tuberculosis H37Rv assessed as reduction of viable bacteria at 4.9 uM incubated for 14 days followed by drug wash-out and measured after 21 days; format: functional, organism-based; conditions: time 14.0 day
Outline: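 Static at 37 °C for 14 days, washed twice, resuspended in fresh 7H9 and recovered for 28 days. CFU plated 21 and 28 days after drug removal.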

[6] = Metabolic stability of the compound in CD-1 mouse liver microsomes assessed as parent compound remaining at 5 uM preincubated for 5 mins followed by NADPH addition and measured after 30 mins by LC-TOF/MS analysis; format: ADME, Microsome; conditions: time 35 min, read-out: Stability
Outline: (§1)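 Mouse liver microsomes incubated with compound in the presence of NADPH. Read-out is % parent compound remaining after 30 min.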

[7] = Metabolic stability of the compound in CD-1 mouse liver microsomes at 5 uM by LC-TOF/MS analysis; format: ADME, Microsome; outline: as §1
[8] = AUC(last) in CD-1 mouse at 10 mg/kg, po by LC/MS/MS analysis; format: ADME, organism-based; parameters: dose 10 mg/kg, route po; conditions: in vivo
Outline: (§2)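 CD1 mice dosed orally at 10 mg/kg (snapshot PK study). Plasma levels followed over 5 h by LC/MS/MS. T1/2, Cmax and AUC_last derived from the plasma profile.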

[9] = Half life in CD-1 mouse at 10 mg/kg, po by LC/MS/MS analysis; format: ADME, organism-based; conditions: in vivo; outline: as §2
[10] = Cmax in CD-1 mouse at 10 mg/kg, po by LC/MS/MS analysis; format: ADME, organism-based; parameters: dose 10 mg/kg, route po; conditions: in vivo; outline: as §2
[11] = Oral bioavailability in CD-1 mouse at 10 mg/kg by LC/MS/MS analysis; format: ADME, organism-based; conditions: in vivo
Outline: (§3)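 Full PK study in CD1 mice at 10 mg/kg given by oral, intravenous and intraperitoneal routes. Plasma levels monitored over 8 h by LC/MS/MS.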

[12] = Volume of distribution in CD-1 mouse at 10 mg/kg by LC/MS/MS analysis; format: ADME, organism-based; conditions: in vivo; outline: as §3
[13] = Bioavailability in CD-1 mouse at 10 mg/kg, ip by LC/MS/MS analysis; format: ADME, organism-based; conditions: in vivo; outline: as §3

| SMILES | MIC50 [4] | MIC90 [4] | Kd (TGF-beta receptor type-1) | remaining at 0.5 h, 5 µM [6] | Stability [7] | other results |
| --- | --- | --- | --- | --- | --- | --- |
| CS(=O)(=O)CCNCc1coc(-c2ccc3ncnc(Nc4ccc(OCc5ccccc5)cc4)c3c2)c1 [GW566221A] | – | – | – | – | – | inhibition at 20 µM [1]: > 90%; MIC90 [2]: 3 µM (≈ 1.59 µg/mL); MIC90 [3]: 7 µM (≈ 3.7 µg/mL) |
| CN1CCN(Cc2cccc(-c3ccc4c(Nc5ccc(Oc6ccccc6)cc5)ccnc4c3)c2)CC1 | – | – | – | – | – | inhibition at 20 µM [1]: > 90%; MIC90 [2]: 11 µM (≈ 5.51 µg/mL); MIC90 [3]: 6 µM (≈ 3 µg/mL) |
| Cc1cccc(-c2nc(Nc3ccc4occc4c3)c3ccccc3n2)n1 | < 0.3 µM | 1.3 µM (≈ 0.458 µg/mL) | > 10 µM | – | – | – |
| Cc1cccc(-c2nc(Oc3ccc4ncsc4c3)c3ccccc3n2)n1 | < 0.3 µM | 0.3 µM (≈ 0.111 µg/mL) | > 10 µM | – | – | – |
| Cc1cccc(-c2nc(Oc3ccc4scnc4c3)c3ccccc3n2)n1 | < 0.3 µM | 0.3 µM (≈ 0.111 µg/mL) | > 10 µM | – | – | – |
| Cn1cncc1-c1cc2c(Nc3ccc(OCc4ccccc4)cc3)ncnc2cn1 | – | – | – | – | – | inhibition at 20 µM [1]: > 90%; MIC50 [2]: 5 µM (≈ 2.04 µg/mL); MIC90 [2]: > 20 µM |
| CC[C@@H](CO)NCCN[C@@H](CC)CO | – | – | – | – | – | Activity [5]: inactive |
| COc1ccc(Nc2nc(-c3cccc(C)n3)nc3ccccc23)cc1 | < 0.3 µM | 1.3 µM (≈ 0.445 µg/mL) | > 10 µM | – | – | – |
| Cc1cccc(-c2nc(N(C)c3ccc4ncsc4c3)c3ccccc3n2)n1 | < 0.3 µM | 1.3 µM (≈ 0.499 µg/mL) | > 10 µM | – | – | – |
| Cc1cccc(-c2nc(Nc3ccc4c(c3)OCO4)c3ccccc3n2)n1 | < 0.3 µM | 1.3 µM (≈ 0.463 µg/mL) | – | 30% | Stable | AUClast [8]: 250 ng·h/mL; t1/2 [9]: 3.4 h; Cmax [10]: 75 ng/mL |
| CO[C@H]1/C=C/O[C@@]2(C)Oc3c(C)c(O)c4c(O)c(c(/C=N/N5CCN(C)CC5)c(O)c4c3C2=O)NC(=O)/C(C)=C\C=C\[C@H](C)[C@H](O)[C@@H](C)[C@@H](O)[C@@H](C)[C@H](OC(C)=O)[C@@H]1C [RIFAMPIN] | – | – | – | – | – | MIC90 [3]: 0.4 µM (≈ 0.329 µg/mL) |
| Cc1cccc(-c2nc(Nc3ccc4scnc4c3)c3ccccc3n2)n1 | < 0.3 µM | 1.3 µM (≈ 0.48 µg/mL) | > 10 µM | – | – | – |
| Cc1ccc(NC(=O)c2ccnc(N3CCN(C)CC3)c2)cc1-c1ccc(C(=O)NCC2CC2)cc1 | – | – | – | – | – | inhibition at 20 µM [1]: > 90%; MIC50 [2]: 4 µM (≈ 1.93 µg/mL); MIC90 [2]: 6 µM (≈ 2.9 µg/mL) |
| Cc1cccc(-c2nc(Nc3ccc4nc(C)sc4c3)c3ccccc3n2)n1 | < 0.3 µM | 0.3 µM (≈ 0.115 µg/mL) | > 10 µM | 18% | Stable | – |
| Cc1cccc(-c2nc(Nc3ccc4ccsc4c3)c3ccccc3n2)n1 | < 0.3 µM | 0.3 µM (≈ 0.111 µg/mL) | > 10 µM | 8% | Stable | – |
| Cc1cccc(-c2nc(Nc3ccncc3)c3ccn(C)c3n2)n1 | < 1 µM | < 1 µM | – | 39% | Stable | bioavailability [11]: 25%; AUClast [8]: 640 ng·h/mL; t1/2 [9]: 1.9 h; Cmax [10]: 280 ng/mL; Vd [12]: 4.65 L/kg; bioavailability [13]: 65% |
| Cn1cncc1-c1ccc2ncnc(Nc3ccc(OCc4ccccc4)cc3)c2c1 | – | – | – | – | – | inhibition at 20 µM [1]: > 90%; MIC50 [2]: 5 µM (≈ 2.04 µg/mL); MIC90 [2]: 5 µM (≈ 2.04 µg/mL); MIC90 [3]: 11 µM (≈ 4.48 µg/mL) |
| FC(F)(F)c1cccc(-c2nc(Nc3ccncc3)c3ccccc3n2)n1 | 1 µM (≈ 0.367 µg/mL) | 5 µM (≈ 1.84 µg/mL) | – | 29% | Stable | – |
| Nc1nc(-c2ccccn2)c(-c2ccnc3ccccc23)s1 | – | – | – | – | – | inhibition at 20 µM [1]: > 90%; MIC50 [2]: 13 µM (≈ 3.96 µg/mL); MIC90 [2]: 20 µM (≈ 6.09 µg/mL); MIC90 [3]: > 20 µM |
| Cc1cccc(-c2nc(Nc3ccc4[nH]ncc4c3)c3ccccc3n2)n1 | < 0.3 µM | 5 µM (≈ 1.76 µg/mL) | – | 9% | Stable | – |
| COc1ccc2c(Nc3ccncc3)nc(-c3cccc(C)n3)nc2c1 | 1 µM (≈ 0.343 µg/mL) | 2.5 µM (≈ 0.858 µg/mL) | – | 12% | Stable | – |
| Cc1cccc(-c2nc(Nc3ccc4nn(C)nc4c3)c3ccccc3n2)n1 | < 0.3 µM | 0.3 µM (≈ 0.11 µg/mL) | > 10 µM | 30% | Stable | AUClast [8]: 440 ng·h/mL; t1/2 [9]: 4.6 h; Cmax [10]: 150 ng/mL |
| Cc1cccc(-c2nc(Nc3ccc4c(c3)nnn4C)c3ccccc3n2)n1 | < 0.3 µM | 1.3 µM (≈ 0.478 µg/mL) | > 10 µM | 28% | Stable | – |
| Fc1ccc(-c2c(-c3ccccn3)nc3n2CCS3)cc1 | – | – | – | – | – | inhibition at 20 µM [1]: > 90%; MIC50 [2]: 9 µM (≈ 2.68 µg/mL); MIC90 [2]: > 20 µM |
| Cc1cccc(-c2nc(Nc3ccc4nnn(C)c4c3)c3ccccc3n2)n1 | < 0.3 µM | 0.3 µM (≈ 0.11 µg/mL) | > 10 µM | 15% | Stable | – |
| Cc1cccc(-c2nc(Nc3ccc4c(c3)ncn4C)c3ccccc3n2)n1 | 1.3 µM (≈ 0.476 µg/mL) | 5 µM (≈ 1.83 µg/mL) | > 10 µM | – | – | – |
| c1ccc(-c2nc(Nc3ccncc3)c3ccccc3n2)nc1 | 1 µM (≈ 0.299 µg/mL) | 2.5 µM (≈ 0.748 µg/mL) | – | 20% | Stable | – |
| Fc1cccc(-c2nc(Nc3ccncc3)c3ccccc3n2)n1 | 1 µM (≈ 0.317 µg/mL) | 5 µM (≈ 1.59 µg/mL) | – | 18% | Stable | – |
| Cc1cccc(-c2nc(Nc3ccncc3)c3ccccc3n2)n1 | < 0.3 µM | 0.3 µM (≈ 0.094 µg/mL) | 0.01 µM | 14% | Stable | inhibition at 20 µM [1]: > 90%; MIC50 [2]: 16 µM (≈ 5.01 µg/mL); MIC90 [2]: 20 µM (≈ 6.27 µg/mL); MIC90 [3]: 1 µM (≈ 0.313 µg/mL); AUClast [8]: 75 ng·h/mL; t1/2 [9]: 1.8 h; Cmax [10]: 60 ng/mL |
| Cc1cccc(-c2nc(Nc3ccc4nn[nH]c4c3)c3ccccc3n2)n1 | 1.3 µM (≈ 0.459 µg/mL) | 5 µM (≈ 1.77 µg/mL) | > 10 µM | – | – | – |

Reference: ChEMBL document CHEMBL5370647 (J Med Chem, 2023)
